# Results published in ChEMBL document CHEMBL3763095, “Naphtho[1',2':4,5]imidazo[1,2-a]pyridine-5,6-diones: Synthesis, enzymatic reduction and cytotoxic activity” (Bioorg Med Chem Lett, 2016).
# B1: NADPH--cytochrome P450 reductase (Homo sapiens) (protein)
# chain: MGDSHVDTSSTVSEAVAEEVSLFSMTDMILFSLIVGLLTYWFLFRKKKEEVPEFTKIQTLTSSVRESSFVEKMKKTGRNIIVFYGSQTGTAEEFANRLSKDAHRYGMRGMSADPEEYDLADLSSLPEIDNALVVFCMATYGEGDPTDNAQDFYDWLQETDVDLSGVKFAVFGLGNKTYEHFNAMGKYVDKRLEQLGAQRIFELGLGDDDGNLEEDFITWREQFWPAVCEHFGVEATGEESSIRQYELVVHTDIDAAKVYMGEMGRLKSYENQKPPFDAKNPFLAAVTTNRKLNQGTERHLMHLELDISDSKIRYESGDHVAVYPANDSALVNQLGKILGADLDVVMSLNNLDEESNKKHPFPCPTSYRTALTYYLDITNPPRTNVLYELAQYASEPSEQELLRKMASSSGEGKELYLSWVVEARRHILAILQDCPSLRPPIDHLCELLPRLQARYYSIASSSKVHPNSVHICAVVVEYETKAGRINKGVATNWLRAKEPAGENGGRALVPMFVRKSQFRLPFKATTPVIMVGPGTGVAPFIGFIQERAWLRQQGKEVGETLLYYGCRRSDEDYLYREELAQFHRDGALTQLNVAFSREQSHKVYVQHLLKQDREHLWKLIEGGAHIYVCGDARNMARDVQNTFYDIVAELGAMEHAQAVDYIKKLMTKGRYSLDVWS
# Experiments:
# Parameters in all cases: species or system Homo sapiens
# [1] = substrate: COc1ccc2nc3c(n2c1)C(=O)C(=O)c1ccccc1-3; assay: (§1) Activity of NADPH:cytochrome P-450R (unknown origin) assessed as NADPH oxidation by spectrophotometric analysis
# How it was run: (§2)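 Initial rates of enzymatic reduction measured at varied compound concentrations with NADPH fixed at 150 µM. Reactivity expressed as apparent second-order k_cat/K_m, taken as the efficiency of reduction by the reduced free enzyme (ping-pong scheme).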
# [2] = substrate: Cc1ccc2nc3c(n2c1)C(=O)C(=O)c1ccccc1-3; assay: as §1; how it was run: as §2
# [3] = substrate: Cc1cccn2c3c(nc12)-c1ccccc1C(=O)C3=O; assay: as §1; how it was run: as §2
# [4] = substrate: Cc1ccn2c3c(nc2c1)-c1ccccc1C(=O)C3=O; assay: as §1; how it was run: as §2
# [5] = substrate: O=C1C(=O)c2c(nc3ccc(Br)cn23)-c2ccccc21; assay: as §1; how it was run: as §2
# [6] = substrate: O=C1C(=O)c2c(nc3ccc(C(F)(F)F)cn23)-c2ccccc21; assay: as §1; how it was run: as §2
# [7] = substrate: O=C1C(=O)c2c(nc3ccc(Cl)cn23)-c2ccccc21; assay: as §1; how it was run: as §2
# [8] = substrate: O=C1C(=O)c2c(nc3ccc(F)cn23)-c2ccccc21; assay: as §1; how it was run: as §2
# [9] = substrate: O=C1C(=O)c2c(nc3ccc([N+](=O)[O-])cn23)-c2ccccc21; assay: as §1; how it was run: as §2
# [10] = substrate: O=C1C(=O)c2c(nc3ccc4ccccc4n23)-c2ccccc21; assay: as §1; how it was run: as §2
# [11] = substrate: O=C1C(=O)c2c(nc3ccccn23)-c2ccc([N+](=O)[O-])cc21; assay: as §1; how it was run: as §2
# [12] = substrate: O=C1C(=O)c2c(nc3ccccn23)-c2ccccc21; assay: as §1; how it was run: as §2
# [13] = substrate: O=C1C(=O)c2c(nc3ncccn23)-c2ccccc21; assay: as §1; how it was run: as §2
protein,measurement,setting,value
B1,kcat/Km,[1],2.9e+07 M⁻¹ s⁻¹
same,kcat/Km,[2],8.9e+06 M⁻¹ s⁻¹
same,kcat/Km,[3],1.3e+07 M⁻¹ s⁻¹
same,kcat/Km,[4],1.4e+07 M⁻¹ s⁻¹
same,kcat/Km,[5],3.7e+07 M⁻¹ s⁻¹
same,kcat/Km,[6],3.5e+07 M⁻¹ s⁻¹
same,kcat/Km,[7],5.4e+07 M⁻¹ s⁻¹
same,kcat/Km,[8],2.4e+07 M⁻¹ s⁻¹
same,kcat/Km,[9],5.9e+07 M⁻¹ s⁻¹
same,kcat/Km,[10],5.6e+06 M⁻¹ s⁻¹
same,kcat/Km,[11],7.2e+07 M⁻¹ s⁻¹
same,kcat/Km,[12],3.1e+07 M⁻¹ s⁻¹
same,kcat/Km,[13],3.4e+07 M⁻¹ s⁻¹
